Test results from ChEMBL document CHEMBL1147853, “Synthesis and anti-HIV studies of 2-adamantyl-substituted thiazolidin-4-ones” (Eur J Med Chem, 2007).
The source made the active and inactive calls. No cut-off for these calls is given here.

How the values were obtained:
[1] = system: Influenza A virus; test: Antiviral activity against influenza virus H3N2 in MDCK cells; format: functional, organism-based
[2] = system: Human immunodeficiency virus 1; test: Antiviral activity against HIV1 3B in CEM cells; format: functional, organism-based; conditions: Human immunodeficiency virus 1, 3B, CCRF-CEM
Outline: (§1)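 CEM cells at 4×10^4 cells/mL infected with virus at ~100 CCID50 per mL of cell suspension, then mixed 1:1 with serial dilutions of compound. After four days, giant cell formation was scored microscopically.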

[3] = molecular target: T1, Human immunodeficiency virus type 1 reverse transcriptase (Human immunodeficiency virus 1, UniProt Q72547); test: Inhibition of HIV1 reverse transcriptase using Poly rC.dG template
[4] = Selectivity index, ratio of CC50 for CEM cells to EC50 for HIV1 infected CEM cells; format: functional, CCRF-CEM
[5] = Cytotoxicity against CEM cells; format: cell-based; conditions: human, CEM (CCRF-CEM) cells
Outline: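 CEM cells were plated at 300,000–500,000 cells/mL with an equal volume of compound dilutions and incubated 3 days at 37 °C. Cell number was counted with a Coulter counter.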

[6] = molecular target: T1, Human immunodeficiency virus type 1 reverse transcriptase; test: Inhibition of HIV1 reverse transcriptase using Poly rA.dT template
Outline: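 Recombinant HIV-1(IIIB) RT was assayed in 50 mM Tris-HCl pH 7.8 with 5 mM DTT, 300 mM glutathione, 500 µM EDTA, 150 mM KCl, 5 mM MgCl2, BSA and 0.06% Triton X-100. Template/primer was poly(A).oligo(dT) at 0.1 mM with [3H]dTTP at 0.6 µM. Reactions ran 30 min at 37 °C, followed by TCA precipitation and radioactivity counting.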

[7] = system: Human immunodeficiency virus 2; test: Antiviral activity against HIV2 ROD in CEM cells; format: functional, organism-based; conditions: Human immunodeficiency virus 2, ROD, CCRF-CEM; outline: as §1
[8] = system: Human immunodeficiency virus 1; test: Antiviral activity against HIV1 3B with reverse transcriptase Lys103 Asn mutation; format: functional, organism-based; conditions: Human immunodeficiency virus 1, 3B
Outline: (§2)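 CEM cells at 4×10^4 cells/mL were infected with HIV-1(III_B) strains carrying NNRTI-type RT mutations, at ~100 CCID₅₀ per mL of cell suspension. Infected cells were mixed 1:1 with serial compound dilutions. Giant cell formation was scored microscopically after four days. EC₅₀ is the concentration inhibiting virus-induced cytopathicity by 50%.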

[9] = system: Human immunodeficiency virus 1; test: Antiviral activity against HIV1 3B with reverse transcriptase Tyr181Ile mutation; format: functional, organism-based; conditions: Human immunodeficiency virus 1, 3B; outline: as §2
[10] = system: Human immunodeficiency virus 1; test: Antiviral activity against HIV1 3B with reverse transcriptase Tyr181His mutation; format: functional, organism-based; conditions: Human immunodeficiency virus 1, 3B
[11] = system: Human immunodeficiency virus 1; test: Antiviral activity against HIV1 3B with reverse transcriptase Tyr181Cys mutation; format: functional, organism-based; conditions: Human immunodeficiency virus 1, 3B; outline: as §2
[12] = system: Human immunodeficiency virus 1; test: Antiviral activity against HIV1 3B with reverse transcriptase Leu100Ile mutation; format: functional, organism-based; conditions: Human immunodeficiency virus 1, 3B; outline: as §2

SMILES	Activity [1]	EC50 [2]	IC50 [3]	Ratio CC50/EC50 [4]	CC50 [5]	IC50 [6]	EC50 [7]	EC50 [8]	Ki [3]	EC50 [9]	EC50 [10]	EC50 [11]	EC50 [12]
Cc1cc(C)nc(N2C(=O)CS[C@H]2C23CC4CC(CC(C4)C2)C3)c1	inactive	12 µM	> 584 µM	3.8	44 µM	> 584 µM	> 58 µM	–	–	–	–	–	–
O=C1CSC(C23CC4CC(CC(C4)C2)C3)N1c1ccccn1 (stereo unspecified)	inactive	> 318 µM	–	<1	> 318 µM	–	> 318 µM	–	–	–	–	–	–
O=C1CSC(C23CC4CC(CC(C4)C2)C3)N1c1ccc(Cl)c(C(F)(F)F)c1 (stereo unspecified)	inactive	> 48 µM	–	<1	> 240 µM	–	> 48 µM	–	–	–	–	–	–
COc1ccc(N2C(=O)CSC2C23CC4CC(CC(C4)C2)C3)cc1 (stereo unspecified)	inactive	> 12 µM	–	<6	74 µM	–	> 12 µM	–	–	–	–	–	–
Cc1cc(C)nc(N2C(=O)CSC2C23CC4CC(CC(C4)C2)C3)c1 (stereo unspecified)	–	0.35 µM	29 µM	120	42 µM	38 µM	> 11.7 µM	–	–	–	–	–	–
O=C1CSC(C23CC4CC(CC(C4)C2)C3)N1CCN1CCCCC1 (stereo unspecified)	inactive	> 11 µM	–	<4	44 µM	–	> 11 µM	–	–	–	–	–	–
Cc1cc(C)nc(N2C(=O)CSC2C)c1 (stereo unspecified)	–	> 450 µM	≥ 900 µM	>450	> 450 µM	> 900 µM	> 450 µM	–	–	–	–	–	–
O=C1CSC(C23CC4CC(CC(C4)C2)C3)N1c1ccc(I)cc1 (stereo unspecified)	inactive	> 228 µM	–	<=1	≥ 228 µM	–	> 45 µM	–	–	–	–	–	–
CCN(CC)CCN1C(=O)CSC1C12CC3CC(CC(C3)C1)C2 (stereo unspecified)	inactive	7.7 µM	475 µM	7.2	56 µM	481 µM	> 59 µM	–	–	–	–	–	–
Cc1cccc(N2C(=O)CSC2C23CC4CC(CC(C4)C2)C3)n1 (stereo unspecified)	inactive	21 µM	40 µM	14	> 304 µM	43 µM	> 304 µM	–	–	–	–	–	–
O=c1[nH]cnc2c1ncn2[C@H]1CC[C@@H](CO)O1 [DIDANOSINE]	–	4.6 µM	–	>54	> 250 µM	–	–	–	–	–	–	–	–
O=C1CSC(C23CC4CC(CC(C4)C2)C3)N1c1ccc(Cl)cc1 (stereo unspecified)	inactive	> 57 µM	–	<=5	≥ 287 µM	–	> 57.5 µM	–	–	–	–	–	–
Cc1ccc(N2C(=O)CSC2C23CC4CC(CC(C4)C2)C3)nc1 (stereo unspecified)	inactive	> 12 µM	–	<4.8	59 µM	–	> 12.4 µM	–	–	–	–	–	–
O=C1CSC(C23CC4CC(CC(C4)C2)C3)N1CCN1CCOCC1 (stereo unspecified)	inactive	> 57 µM	–	<3	140 µM	–	> 57.1 µM	–	–	–	–	–	–
O=C1CSC(C23CC4CC(CC(C4)C2)C3)N1c1ccc(Br)cc1 (stereo unspecified)	inactive	> 255 µM	–	<1	≥ 255 µM	–	> 255 µM	–	–	–	–	–	–
N#Cc1ccc(N2C(=O)CSC2C23CC4CC(CC(C4)C2)C3)cc1 (stereo unspecified)	inactive	> 295 µM	–	<=1	≥ 295 µM	–	> 295 µM	–	–	–	–	–	–
Cc1ccnc(N2C(=O)CSC2C23CC4CC(CC(C4)C2)C3)c1 (stereo unspecified)	inactive	5.6 µM	40 µM	>54	> 304 µM	88 µM	> 304 µM	–	–	–	–	–	–
CCN(CC)CCCN1C(=O)CSC1C12CC3CC(CC(C3)C1)C2 (stereo unspecified)	inactive	28 µM	> 571 µM	3.1	89 µM	> 571 µM	> 57 µM	–	–	–	–	–	–
Cc1cc(C)nc(N2C(=O)CS[C@@H]2C23CC4CC(CC(C4)C2)C3)c1	inactive	0.178 µM	19 µM	198	35 µM	20 µM	> 12 µM	1.5 µM	12 µM	> 12 µM	> 12 µM	8.2 µM	2.3 µM
O=C1CSC(C23CC4CC(CC(C4)C2)C3)N1c1ccc(F)cc1 (stereo unspecified)	inactive	> 302 µM	–	<=1	≥ 302 µM	–	> 302 µM	–	–	–	–	–	–
Cc1ccnc2c1NC(=O)c1cccnc1N2C1CC1 [NEVIRAPINE]	–	–	–	–	> 50 µM	–	> 50 µM	–	–	–	–	–	–
Cc1cccnc1N1C(=O)CSC1C12CC3CC(CC(C3)C1)C2 (stereo unspecified)	inactive	> 12 µM	–	<2.5	29 µM	–	> 12 µM	–	–	–	–	–	–
CN(C)CCCN1C(=O)CSC1C12CC3CC(CC(C3)C1)C2 (stereo unspecified)	inactive	31 µM	≥ 620 µM	4	122 µM	> 620 µM	> 62 µM	–	–	–	–	–	–
CN(C)CCN1C(=O)CSC1C12CC3CC(CC(C3)C1)C2 (stereo unspecified)	inactive	65 µM	> 648 µM	1.9	125 µM	> 648 µM	> 65 µM	–	–	–	–	–	–
O=C1CSC(C23CC4CC(CC(C4)C2)C3)N1c1cccnc1 (stereo unspecified)	inactive	≥ 32 µM	≥ 636 µM	<=3	105 µM	≥ 636 µM	> 63 µM	–	–	–	–	–	–
O=C1CSC(C23CC4CC(CC(C4)C2)C3)N1c1ccncc1 (stereo unspecified)	inactive	> 63 µM	–	<2.5	159 µM	–	> 63 µM	–	–	–	–	–	–
